The term EC50 denotes the midpoint of the concentration-response curve.

A value given as a limit tells only on which side of the number the result lay.

Assay [1] concerns Aorta. The experiment in a line: Ratio of EC50 for vasodilatory activity in Wistar rat endothelium-denuded thoracic aortic ring in presence of chloral hydrate to EC50 for vasodilatory activity in Wistar rat endothelium-denuded thoracic aortic ring. It is filed as functional.
The test system of assay [2] is Aorta. The experiment in a line: Ratio of EC50 for vasodilatory activity in Wistar rat endothelium-denuded cross tolerant thoracic aortic ring preincubated with 0.55 mM GTN for 1 hr followed by washing to EC50 for vasodilatory activity in Wistar rat endothelium-denuded thoracic aortic ring. It is filed as functional. In short, it runs like this: (§1)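 Endothelium-denuded helical rat aortic strips. After 1 h equilibration, strips were incubated in 0.55 mM GTN for 1 h, then washed extensively for 1 h. Cumulative concentration-response curves were then run on contracted strips. EC50 (µM, mean ± SE, n = 3-15) was compared with untreated strips.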

Assay [3] deals with Aorta. The experiment in a line: Vasodilatory activity in Wistar rat endothelium-denuded thoracic aortic ring assessed as inhibition of phenylephrine-induced contraction drug treated 30 mins after ALDH2 inhibitor chloral hydrate treatment. It is filed as functional, tissue-based. Conditions: 0.5 h.
Assay [4] deals with Aorta. The experiment in a line: Ratio of EC50 for vasodilatory activity in Wistar rat endothelium-denuded thoracic aortic ring in presence of benomyl to EC50 for vasodilatory activity in Wistar rat endothelium-denuded thoracic aortic ring. The class given is functional.
Assay [5] concerns Aorta. Nature of the assay: Vasodilatory activity in Wistar rat endothelium-denuded thoracic aortic ring assessed as inhibition of phenylephrine-induced contraction drug treated 30 mins after 1 uM soluble guanylate cyclase heme site inhibitor ODQ treatment. It is filed as functional, tissue-based. The conditions noted are these: 0.5 h.
For assay [6], the system named is Aorta. Nature of the assay: Vasodilatory activity in Wistar rat endothelium-denuded thoracic aortic ring assessed as inhibition of phenylephrine-induced contraction drug treated 30 mins after ALDH2 inhibitor benomyl treatment. It is filed as functional, tissue-based. The conditions noted are these: 0.5 h.
For assay [7], the system named is Aorta. The experiment in a line: Vasodilatory activity in Wistar rat endothelium-denuded cross tolerant thoracic aortic ring assessed as inhibition of phenylephrine-induced contraction preincubated with 0.55 mM GTN for 1 hr followed by washing. It is filed as functional, tissue-based. The method in brief: as §1
The test system of assay [8] is Aorta. The experiment in a line: Vasodilatory activity in Wistar rat endothelium-denuded thoracic aortic ring assessed as inhibition of phenylephrine-induced contraction. It is filed as functional, tissue-based. In short, it runs like this: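 Endothelium removed from rat aorta; three helically cut strips per aorta. Once agonist contraction plateaued, cumulative vasodilator concentrations were added. EC50 (µM) given as mean ± SE, n = 3-15.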

On to `O=[N+]([O-])OC[C@@H](CCc1ccccc1)O[N+](=O)[O-]`, for which the “Ratio EC50” value is reported as 5.5 in assay [1], 33 in assay [2] and 2.4 in assay [4]. Besides, the EC50 in assay [3] is 270 nM; in assay [5] it was 29000 nM; in assay [6], 120 nM; in assay [7], 1600 nM; in assay [8], 49 nM.
On to `O=[N+]([O-])OCC(CO[N+](=O)[O-])O[N+](=O)[O-]` [NITROGLYCERIN], for which the “Ratio EC50” value in assay [1] was determined as 32; in assay [2] it was 152; in assay [4], 14. The EC50 was 940 nM in assay [3]; above 100000 nM in assay [5]; 420 nM in assay [6]; 4400 nM in assay [7]; 29 nM in assay [8].
`O=[N+]([O-])OCCCc1ccccc1`: the “Ratio EC50” value amounted to 19 in assay [1], 125 in assay [2] and 9.4 in assay [4]. Further, the EC50 in assay [3] was 3000 nM; in assay [5], above 100000 nM; in assay [6] it was 1500 nM; in assay [7], 20000 nM; in assay [8], 160 nM.
In the case of `O=[N+]([O-])OCCCCc1ccccc1`, the “Ratio EC50” value in assay [1] came out at 7.3; in assay [2], 30; in assay [4], 3.4. Besides, the concentration for a half-maximal effect (EC50) in assay [3] turned out to be 1100 nM; in assay [5], 66000 nM; in assay [6], 510 nM; in assay [7] it was 4500 nM; in assay [8], 150 nM.
As for `O=[N+]([O-])OC[C@H](CCc1ccccc1)O[N+](=O)[O-]`, the “Ratio EC50” value in assay [1] is reported as 7.6; in assay [2], 49; in assay [4], 3.3. For the same molecule, the EC50 in assay [3] was 370 nM; in assay [5] it was 30000 nM; in assay [6], 160 nM; in assay [7] it was 2400 nM; in assay [8], 49 nM.
For the molecule `O=[N+]([O-])OC[C@H](Cc1ccccc1)O[N+](=O)[O-]`, the “Ratio EC50” value in assay [1] is on record as 20; in assay [2] it was 100; in assay [4], 9.8. The EC50 in assay [3] was 1200 nM; in assay [5], above 100000 nM; in assay [6] it was 600 nM; in assay [7], 6100 nM; in assay [8], 61 nM.
Turning to `O=[N+]([O-])OC[C@@H](Cc1ccccc1)O[N+](=O)[O-]`, the “Ratio EC50” value in assay [1] is reported as 19; in assay [2], 102; in assay [4], 10. Further, the concentration giving a half-maximal response (EC50) in assay [3] is 1200 nM; in assay [5], above 100000 nM; in assay [6], 630 nM; in assay [7] it was 6400 nM; in assay [8], 63 nM.

The values are drawn from ChEMBL document CHEMBL1136934, “Synthesis of some novel organic nitrates and comparative in vitro study of their vasodilator profile” (J Med Chem, 2009).
